Source: PubChem BioAssay (several laboratories)
Most compounds without a hit are left out; they make up all but 2.9% or so of the library.
Hck-Nef inh: human Hck-Nef kinase inhibition; P08631; Recombinant Hck-YEEI plus Nef, Z-Lyte FRET kinase assay; inhibition, % at 20 µM; actives 0.68% (n = 220,000); AID 463187;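 active = Hck-Nef kinase inhibition above about 50%, limit read from the data; inactive = inhibition below that limit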;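 note: 0% = DMSO with Hck plus Nef and 100% = Hck alone without Nef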
RanGTP-Imp inh: inhibitors of RanGTP-importin-beta interaction, primary screen, biochemical, FRET, CFP-Ran, YFP-importin-beta, homogeneous. cell-free CFP-Ran/YFP-importin-beta FRET ratio. inhibition, % (concentration not given with the values). actives 1.1% (n = 300,000). AID 2216;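 active = more than half of the replicate wells show a fall in the fluorescence ratio signal beyond about 16%, limit read from the data, passing the limit was not always enough; inconclusive = exactly half of the replicate wells pass the set limit; inactive = fewer than half of replicates pass the limit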;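 note: 0% = DMSO wells and 100% = Ran loaded with GDP instead of GTP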
Runt-CBFb FRET: Runt domain-CBFb interaction inhibition. Cerulean-Runt/Venus-CBFb FRET ratio 530/480, 1 h. inhibition, % at 20 µM. actives 0.46% (n = 220,000). AID 1496;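 active = inhibition over about 50% at 20 µM in the single-dose screen, limit read from the data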;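 note: 0% = DMSO wells and 100% = excess unlabeled CBFb competitor control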
Target sequence (Q01196 whole entry, looked up, the tested form may be a part): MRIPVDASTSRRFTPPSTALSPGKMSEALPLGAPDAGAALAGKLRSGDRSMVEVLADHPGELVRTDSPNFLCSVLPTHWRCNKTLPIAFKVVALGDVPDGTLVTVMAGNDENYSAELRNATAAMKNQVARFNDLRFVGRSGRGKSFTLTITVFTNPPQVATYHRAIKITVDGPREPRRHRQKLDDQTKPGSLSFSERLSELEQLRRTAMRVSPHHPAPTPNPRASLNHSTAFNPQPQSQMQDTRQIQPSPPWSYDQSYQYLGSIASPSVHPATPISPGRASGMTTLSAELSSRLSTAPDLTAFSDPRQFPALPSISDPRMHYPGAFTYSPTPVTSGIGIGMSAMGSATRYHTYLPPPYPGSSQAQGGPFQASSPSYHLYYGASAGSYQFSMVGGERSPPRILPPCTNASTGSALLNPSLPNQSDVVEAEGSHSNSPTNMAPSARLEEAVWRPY
Target sequence (Q13951 whole entry, looked up, the tested form may be a part): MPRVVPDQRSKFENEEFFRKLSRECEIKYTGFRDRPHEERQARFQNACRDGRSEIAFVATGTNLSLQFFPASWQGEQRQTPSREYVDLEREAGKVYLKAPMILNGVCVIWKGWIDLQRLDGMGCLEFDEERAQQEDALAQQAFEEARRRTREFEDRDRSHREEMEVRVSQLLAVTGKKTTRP
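Doses: 20 µM compound in 1% DMSO | Material: Cerulean-labeled Runt domain protein | Amount: Each fluorescent fusion protein 100 nM | Schedule: Two 1 h room-temperature incubations shielded from light | Measured by: FRET fluorescence | Evaluation: Loss of energy transfer signal | Controls: Unlabeled CBFb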
M18AAP inhibitor: PfM18AAP enzyme inhibition | recombinant PfM18AAP, H-Glu-NHMec fluorogenic cleavage | inhibition, % at 7.35 µM | actives 1.2% (n = 290,000) | AID 1822;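 active = inhibition above the campaign mean inhibition over all tested compounds plus 3 SD, cut at about 28% in these data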;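 note: 0% = plate median of test compound wells and 100% = 2 mM ZnCl2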
RBBP9 inh: human RBBP9 hydrolase inhibition; O75884; recombinant RBBP9, FP-Rh probe fluorescence polarization; inhibition, % at 7.94 µM; actives 0.2% (n = 220,000); AID 1515;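 active = inhibition above the campaign mean of all tested compounds plus 3 SD, cut at about 14% in these data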;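 note: plate controls were DMSO wells with RBBP9 for no effect and wells lacking RBBP9 protein for full effect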
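Controls: DMSO-treated enzyme wells and wells lacking RBBP9 | Material: RBBP9 protein | Technique: Fluorescence polarization | Replication: Single well per compound, no replicates | Buffer or medium: Tris-NaCl-Pluronic buffer, pH 8.0 | Timing: 30 min compound preincubation, 45 min probe labeling, 25 °C | Read-out basis: Percent inhibition from mP, scaled between DMSO and no-protein wells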
Runt-SMMHC FRET: blocks binding of human RUNX1 Runt domain to CBFb-SMMHC; actives 0.74% (n = 220,000); AID 1434; Q01196+Q13951; inhibition, % at 20 µM; Cerulean-Runt/Venus-CBFb-SMMHC FRET ratio 530/480, 1 h;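 active = mean inhibition across duplicate retests at 20 µM reaching about 50%, limit read from the data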;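 note: 0% = DMSO wells and 100% = wells with excess untagged CBFb-SMMHC; inhibitors lower the FRET ratio by blocking Runt binding to CBFb-SMMHC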
* hit, by the source's call; ? = inconclusive; . = no result given; + = active, no number.

SMILES	Hck-Nef inh	RanGTP-Imp inh	Runt-CBFb FRET	M18AAP inhibitor	RBBP9 inh	Runt-SMMHC FRET
C=CCn1c(-c2csc(-c3ccccc3)n2)n[nH]c1=S	1.3	0.8	16.8	3.6	-0.2	9.8
C=CCc1c(O)c(CC)cc2c(C)cc(=O)oc12	105.8*	62.1*	47.4	-16.3	-12.9	80.2*
CCOC(=O)CCc1c(C)c2ccc(OCC(=O)N(CC)CC)c(C)c2oc1=O	-3.3	-3.5	1.2	5.6	2.4	-0.8
Cc1ccc(-c2cc(-c3ccccc3)c3c(N)c(S(C)(=O)=O)sc3n2)cc1	1.6	-4.2	39.6	8.2	-4.7	89.0*
CCNC(=O)c1sc(=S)n(CC)c1N	0.5	-2.1	6.6	-15.3	-2.7	3.5
COc1ccccc1CNC(=O)c1nccnc1CO	.	-1.5	.	-5.8	.	.
COc1ccc(C)cc1S(=O)(=O)Nc1ccc2c(c1)N(C(C)=O)CCC2	.	0.7	.	.	.	.
COc1ccc(CCNC2=C(Cl)C(=O)N(CCc3ccccc3)C2=O)cc1OC	0.8	-1.4	-2.2	14.9	1.3	55.0*
COc1ccc(-c2cc(=O)oc3cc(O)ccc23)cc1	.	-1.7	.	1.5	.	.
Cc1nc(N2CCN(c3ccc(Cl)cc3)CC2)[nH]c(=O)c1C	.	-5.0	.	-8.1	.	.
COC(=O)C1=CN(CC2CCCO2)C=C(C(=O)OC)C1c1cc(OC)c(OC)c(OC)c1 (stereo unspecified)	45.4	3.3	36.6	-2.4	4.7	92.7*
N=c1c(C(=O)NC2CCCCC2)cc2c(=O)n3ccccc3nc2n1Cc1cccnc1	.	+	.	0.4	.	.
CC(=O)COc1ccc2c3c(c(=O)oc2c1C)CCCCC3	-0.2	?	-0.2	1.6	-10.5	4.2
Cn1cc(/C=N\NC(=O)C2COc3ccccc3O2)c2ccccc21 (stereo unspecified)	1.7	2.1	0.8	-5.2	-9.2	1.9
Fc1ccc(-n2c(-c3ccc4c(c3)OCO4)n[nH]c2=S)cc1Cl	-0.2	5.1	7.8	22.1	-12.3	19.4
O=C(Cc1ccc(Cl)cc1)Nc1cc(S(=O)(=O)N2CCOCC2)ccc1N1CCCC1	22.4	2.2	-4.0	3.7	-6.6	-4.3
CC(C)c1ccc(S(=O)(=O)/N=C2/C=C(Sc3ncn[nH]3)C(=O)c3ccccc32)cc1	-2.1	.	3.5	30.6*	6.2	36.2
N#Cc1ccc(Oc2cnccn2)cc1	.	26.7*	.	1.5	.	.
COc1cc(NC(=O)CCS(=O)(=O)c2ccc3c(c2)n(C)c(=O)c(=O)n3C)cc(OC)c1	.	?	.	-27.8	.	.
COc1cccc(-c2cn3nc4c(nc3n2)CCCC4)c1	9.1	45.6*	-1.0	21.0	-1.2	2.9
Cc1c(C(=O)NCCN(C)C)oc2ccc(S(=O)(=O)N3CCC4(CC3)OCCO4)cc12	.	22.5*	.	-9.2	.	.
CNC(=O)CSc1nc2[nH]ncc2c(=O)[nH]1	8.8	-0.5	1.7	30.1*	-10.6	-0.8
Cc1ccc(Cn2cc(/C=N/Nc3ccc([N+](=O)[O-])cn3)c3ccccc32)cc1	4.2	-1.7	-14.0	54.1*	-7.3	-19.0
Cc1ccc(S(=O)(=O)c2cc3c(=O)n4ccccc4nc3n(C)c2=N)cc1	-2.0	173.9*	96.9*	-18.9	-4.4	62.0*
Cc1sccc1C1C(C#N)=C(N)SC(N)=C1C#N	17.4	68.1*	46.4	18.2	-2.3	40.7
SMILES	Hck-Nef inh	RanGTP-Imp inh	Runt-CBFb FRET	M18AAP inhibitor	RBBP9 inh	Runt-SMMHC FRET
COC(=O)c1cc(Cc2ccc(N)c(C(=O)OC)c2)ccc1N	2.2	-0.8	-2.0	6.1	-8.6	-3.9
Cc1cc(NCCN2CCOCC2)n2nc(C)c(-c3ccccc3)c2n1	2.8	-0.3	-0.2	4.0	-8.4	3.3
CCOC(=O)c1cc(S(=O)(=O)N(C)Cc2ccccc2)cn1C	.	-0.9	.	7.7	.	.
Cc1cc(NCc2ccco2)nc2cc(O)ccc12	14.1	30.3*	32.5	2.1	-2.2	76.4*
COc1ccccc1N1CCN(S(=O)(=O)c2c(C)[nH]c(C)c2C(=O)N2CCCCC2)CC1	.	23.0*	.	-5.6	.	.
COc1ccc(-c2ccc(-c3noc(-c4ccccc4OC)n3)c(OC)n2)cc1	3.3	34.5*	13.5	-0.7	-14.9	43.8
